Env fusion inh – HIV envelope-mediated fusion inhibition; HeLa-JRFL Env/CEM21 cell fusion, luciferase; inhibition, % at 12.3 µM; hit rate 1.1% among 360,000; AID 651610;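 active means mean replicate inhibition score of at least 50 and every replicate individually at or above 50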;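 further: 0% = plate neutral controls and 100% = maraviroc near 300 nM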
GSK3A inh – human GSK-3 alpha kinase inhibition; P49840; ADP-Glo luminescence, 60 min; inhibition, % at 10 µM; hit rate 0.1% among 320,000; AID 2650;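 active means more than half of replicates show inhibition above 20%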;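 further: GST-tagged GSK-3 alpha with peptide substrate and 25 µM ATP; 0% = DMSO neutral wells and 100% = GW8510 positive control wells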
CDK5 inh – inhibitors of human CDK5/p35 kinase. Q00535+Q15078. Recombinant CDK5/p35, ADP-Glo luminescence, 60 min. inhibition, % at 10 µM. hit rate 0.01% among 330,000;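 active means highest replicate inhibition of at least 50% and at least 75% of replicates reaching 50%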;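 further: plate controls were DMSO neutral control for no effect and GW8510 at 10 µM for full effect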
GSK3beta inhib – inhibitors of human GSK3beta kinase; P49841; GST-GSK3beta kinase, ADP-Glo luminescence, 60 min; hits give low values; activity score (negative = inhibition), % at 10 µM; hit rate 0.038% among 300,000;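 active means more than half of replicate wells score below -50%, meaning over 50% inhibition versus plate controls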;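 further: 0% = median DMSO wells and -100% = median GW8510 positive control wells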
Target sequence (P49841 whole entry, looked up): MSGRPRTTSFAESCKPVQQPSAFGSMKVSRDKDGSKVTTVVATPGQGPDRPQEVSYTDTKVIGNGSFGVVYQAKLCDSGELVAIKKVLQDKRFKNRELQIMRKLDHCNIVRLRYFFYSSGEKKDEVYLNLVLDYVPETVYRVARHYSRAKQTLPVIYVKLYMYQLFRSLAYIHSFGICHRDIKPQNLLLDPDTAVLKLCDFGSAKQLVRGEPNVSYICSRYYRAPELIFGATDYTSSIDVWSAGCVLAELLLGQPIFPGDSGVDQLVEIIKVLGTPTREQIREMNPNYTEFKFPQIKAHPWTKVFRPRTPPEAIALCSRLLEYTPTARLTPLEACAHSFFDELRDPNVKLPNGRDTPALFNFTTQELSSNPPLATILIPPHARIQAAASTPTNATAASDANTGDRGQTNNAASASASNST
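Assay system: GST-fused GSK3beta enzyme, cell-free / Medium: Tris pH 7.5 buffer with MgCl2, DTT, BSA, heparin / Also added: peptide substrate plus 25 µM ATP (final) / Compound: 10 µM single point / Timing: kinase reaction with compound 60 min at room temperature / Detection: ADP-Glo luminescence / Benchmarks: DMSO neutral wells and GW8510 at 20 µM as positive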
STK33 kinase inh – inhibitors of human STK33 kinase; Q9BYT3; purified STK33, MBP phosphorylation, ADP-Glo luminescence; inhibition, % at 10 µM; hit rate 0.073% among 320,000; AID 2661;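 active means inhibition at or above 25%, using the most active replicate where run in duplicate; inactive means inhibition below 25%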
GSIS activator – GLuc luminescence reporter in INS-1E cells, primary screen for activators of glucose-dependent secretion of insulin; hit rate 0.61% among 370,000; activation, % at 16.6 µM; AID 743287; INS-1E GLuc reporter insulin secretion, 2-3 h;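 active means lowest replicate activation of at least 40%, so every replicate reaches that level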;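 further: 0% = median of neutral control wells and 100% = median of IBMX positive control wells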
* = called active by the depositor; x = no result given; [ ] = remark or other dose. Shown are actives, neighbours in structure and some others; about 1.4% of the full set was active somewhere.

SMILES	Env fusion inh	GSK3A inh	CDK5 inh	GSK3beta inhib	STK33 kinase inh	GSIS activator
O=c1[nH]cnc2nc(-c3ccc(N(CCCl)CCCl)cc3)[nH]c12	-39	x	1	x	x	58*
S=C(NCCc1ccccc1)N1Cc2cc(N3CCCCC3)ccc2-n2nncc2C1	75*	x	x	x	x	-41
COc1ccc(C(=O)OC2CC[C@@]3(C)C4CCC5[C@]6(O)CC(O)[C@@]7(O)C(CN8CC(C)CCC8[C@@]7(C)O)[C@]6(O)C[C@@]53O[C@]24O)cc1OC (stereo partly drawn)	2	-4	10	0	-1	46*
CN1[C@@H]2CN(S(C)(=O)=O)C[C@H]1C2c1ccccc1 (stereo partly drawn)	x	x	x	x	x	0
O=C(O)CCCc1ccc(N(CCCl)CCCl)cc1	-15	-2	-1	-5	0	9
CN1[C@@H]2CN(CC(F)(F)F)C[C@H]1C2c1ccc(Br)cc1 (stereo partly drawn)	x	x	x	x	x	9
CN1C2CCC1/C(=C/c1ccccn1)C(=O)/C2=C\c1ccccn1	60*	0	-1	x	1	-11
CN1[C@@H]2CN(S(C)(=O)=O)C[C@H]1C2c1ccc(Br)cc1 (stereo partly drawn)	x	x	x	x	x	-9
CN(C)c1ccc(-[n+]2c(-c3ccccc3)cc(-c3ccccc3)cc2-c2ccccc2)cc1	94*	x	0	0	x	-36
CC(=O)N1C[C@@H]2C(c3ccccc3)[C@H](C1)N2CC1CC1 (stereo partly drawn)	x	x	x	x	x	14
CC(C)Oc1cccc(NC(=O)c2cccn(Cc3ccc4c(c3)OC(F)(F)O4)c2=O)c1	43	-3	1	3	-1	x
CC(C)CCCn1c(O)c(/C=C2/C=CC=N2)c(=O)[nH]c1=O	-5	1	-1	5	0	53*
COc1ccc(OC(=O)N(C)C[C@@H]2OCc3ccccc3-c3c(n(C)c4ccccc34)C(=O)N([C@H](C)CO)C[C@@H]2C)cc1	69*	x	x	x	x	-23
CCOC(=O)[C@]12Cc3c(cc(OC)c(OC)c3OC)[C@H]1N(Cc1ccccc1)C(=O)c1ccccc12	64*	x	0	x	x	-9
O=C1CN=C(c2ccccc2)c2ccccc2N1Cc1ccc(C(F)(F)F)cc1	76*	0	-1	-2	-1	-37
N#Cc1cccc(-c2ccc([C@@H]3[C@H]4CN(C(=O)Cc5ccncc5)CCCCN4[C@H]3CO)cc2)c1	x	x	x	x	x	16
CN1CCc2nc3sc(C#N)c(N)c3c(-c3cccs3)c2C1	x	95*	1	-6	4	-9
Cc1cccc(-n2c(O)c(/C=C3/C(c4ccccc4)=Nc4ccccc43)c(=O)[nH]c2=O)c1	92*	3	0	1	1	-18
C[C@H]1CCC/C=C/[C@@H]2C[C@H](O)C[C@H]2[C@@H](O)/C=C/C(=O)O1	82*	x	2	x	x	-21
Cc1cccc(C)c1NC(=O)c1cccn(Cc2ccc3c(c2)OC(F)(F)O3)c1=O	67*	0	-1	-5	-1	x
Cc1oc(-c2ccccc2Cl)nc1CN1C(=O)CN=C(c2ccccc2)c2ccccc21	15	2	-1	3	-1	x
CC1OC(OC2C=C3CCC4C(CCC5(C)C(c6ccc(=O)oc6)CCC45O)C3(C)CC2)C(O)C(OC2OC(CO)C(O)C(O)C2O)C1O (stereo not drawn)	63*	x	1	x	x	-3
C=CCN1C(=S)N[C@@H]2c3ccccc3O[C@@]1(C)[C@@H]2C(=O)OCC	6[16.7 µM]	x	x	x	x	x
CCc1ccc(CNCCc2c[nH]c3ccccc23)cc1	78*	10	1	-4	0	-15
C=CCN1[C@@H]2CN(C(C)=O)C[C@H]1C2c1ccc(Br)cc1 (stereo partly drawn)	x	x	x	x	x	20
COc1ccc(OC(=O)N(C)C[C@H]2OCc3ccccc3-c3c(n(C)c4ccccc34)C(=O)N([C@H](C)CO)C[C@H]2C)cc1	x	x	x	x	x	-22
CC(C)Sc1nnc([C@@H](N)Cc2c[nH]c3ccccc23)o1	-98	3	-3	2	-1	x

Assay outcomes from PubChem.
